According to ChEMBL document CHEMBL1124624, “Synthesis and biological evaluation of 4,6-diethyl-1,3,4,5-tetrahydropyrano[4,3-b]indole-4-acetic acid, an isomer of etodolac” (J Med Chem, 1989):
pIC50: −log10 of the molar value.

How the values were obtained:
[1] = tested on: Rattus norvegicus; experiment: Antiinflammatory activity of the perorally administered compound assessed in adjuvant arthritis assay in rat; format: functional; details: po
Procedure, shortened: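 Rats given test compound by mouth in the curative (established-disease) adjuvant arthritis/edema model. Inhibition of paw edema was scored, and potency is given as an ED50 in mg/kg.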

[2] = In vitro inhibition of prostaglandin E2 production in cultured chondrocytes; format: functional, cell-based
Procedure, shortened: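 Cultured chondrocytes were exposed to compound at neutral pH over a short incubation period. Prostaglandin E2 production was measured, and inhibitory potency is given as an IC50.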

pIC50 [2]	SMILES	ED50 [1] [mg/kg]
6.52	CCC1(CC(=O)O)SCCc2c1[nH]c1ccccc21 (configuration not stated)	> 25
–	CCc1cccc2c3c([nH]c12)C(CC)(CC(=O)O)CCCC3 (configuration not stated)	> 50
7.00	CCC1(CC(=O)O)OCCc2c1[nH]c1ccccc21 (configuration not stated)	6.8
7.70	CCc1cccc2c3c([nH]c12)C(CC)(CC(=O)O)CCC3 (configuration not stated)	1.9
7.30	CCc1cccc2c3c([nH]c12)C(CC)(CC(=O)O)COC3 (configuration not stated)	3
–	CCc1cccc2c3c([nH]c12)C(CC)(CC(=O)O)CC3 (configuration not stated)	6.2
7.64	CCc1cccc2c3c([nH]c12)C(CC)(CC(=O)O)OCC3 (configuration not stated) [ETODOLAC]	0.7
